Test results published in ChEMBL document CHEMBL1157853, “Synthesis, pharmacological activity and comparative QSAR modeling of 1,5-N,N'-substituted-2-(substituted naphthalenesulphonyl) glutamamides as possible anticancer agents” (2010).

Legend:
[1] = Antitumor activity against ip dosed mouse EAC implanted in Swiss albino mouse assessed as inhibition of ascitic fluid administered daily for 7 days measured on 9th day relative to control; type: functional, Ehrlich
In short: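 Female Swiss albino mice (18-20 g, 6 per group) implanted ip with 2×10^6 EAC cells/0.2 mL. Compound in phosphate buffer pH 7.2 (PBS + 2% Tween 80 when needed) given ip daily from day 2, seven doses; controls received vehicle. Day 9, after a 6 h fast, mice weighed before and after ascitic fluid removal; the difference is tumor weight. %TWI derived from mean test vs control weight.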

[2] = Antitumor activity against ip dosed mouse EAC implanted in Swiss albino mouse assessed as inhibition of ascitic cell administered daily for 7 days measured on 9th day relative to control; type: functional, Ehrlich
In short: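 Female Swiss albino mice (18-20 g, 6 per group, test vs vehicle control) given 2×10^6 EAC cells/0.2 mL ip. From day 2, compound in phosphate buffer pH 7.2 (2% Tween 80 in PBS if needed) given ip every 24 h for seven doses. Day 9, after a 6 h fast, ascitic fluid withdrawn and live cells counted by trypan blue and haemocytometer. %TCI derived from mean cells/ml in test vs control.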

| SMILES | inhibition (INH) [1] [%] | inhibition (INH) [2] [%] |
| --- | --- | --- |
| CCNC(=O)CCC(NS(=O)(=O)c1ccc(Br)c2ccccc12)C(=O)NCC (configuration not stated) | 24.34 | 16.22 |
| NC(=O)CCC(NS(=O)(=O)c1ccc(Br)c2ccccc12)C(N)=O (configuration not stated) | 36.46 | 58.25 |
| CCCNC(=O)CCC(NS(=O)(=O)c1ccc(Br)c2ccccc12)C(=O)NCCC (configuration not stated) | 2.96 | 14.86 |
| CCCCCNC(=O)CCC(NS(=O)(=O)c1ccc(Br)c2ccccc12)C(=O)NCCCCC (configuration not stated) | 22.81 | 10.42 |
| CCCNC(=O)CCC(NS(=O)(=O)c1cccc2ccccc12)C(=O)NCCC (configuration not stated) | 16.15 | 14.21 |
| CC(C)NC(=O)CCC(NS(=O)(=O)c1cccc2ccccc12)C(=O)NC(C)C (configuration not stated) | 17.74 | 43.96 |
| CCCCNC(=O)CCC(NS(=O)(=O)c1cccc2ccccc12)C(=O)NCCCC (configuration not stated) | 14.34 | 16.17 |
| CC(C)CNC(=O)CCC(NS(=O)(=O)c1cccc2ccccc12)C(=O)NCC(C)C (configuration not stated) | 11.93 | 61.96 |
| CNC(=O)CCC(NS(=O)(=O)c1ccc(Br)c2ccccc12)C(=O)NC (configuration not stated) | 20.58 | 10.62 |
| CCNC(=O)CCC(NS(=O)(=O)c1ccc(Cl)c2ccccc12)C(=O)NCC (configuration not stated) | 24.1 | 48.67 |
| CCCNC(=O)CCC(NS(=O)(=O)c1ccc(Cl)c2ccccc12)C(=O)NCCC (configuration not stated) | 18.73 | 39.33 |
| CC(C)NC(=O)CCC(NS(=O)(=O)c1ccc(Cl)c2ccccc12)C(=O)NC(C)C (configuration not stated) | 24.68 | 75.17 |
| CCCCNC(=O)CCC(NS(=O)(=O)c1ccc(Cl)c2ccccc12)C(=O)NCCCC (configuration not stated) | 20.71 | 33.1 |
| CCCCCNC(=O)CCC(NS(=O)(=O)c1cccc2ccccc12)C(=O)NCCCCC (configuration not stated) | 56.62 | 17.64 |
| O=C(CCC(NS(=O)(=O)c1cccc2ccccc12)C(=O)NC1CCCCC1)NC1CCCCC1 (configuration not stated) | 43.58 | 53.76 |
| O=C(CCC(NS(=O)(=O)c1cccc2ccccc12)C(=O)NCc1ccccc1)NCc1ccccc1 (configuration not stated) | 17.04 | 34.46 |

| SMILES | inhibition (INH) [1] [%] | inhibition (INH) [2] [%] |
| --- | --- | --- |
| NC(=O)CCC(NS(=O)(=O)c1cccc2ccccc12)C(N)=O (configuration not stated) | 32.19 | 38.34 |
| CNC(=O)CCC(NS(=O)(=O)c1cccc2ccccc12)C(=O)NC (configuration not stated) | 27.42 | 69.32 |
| CCNC(=O)CCC(NS(=O)(=O)c1cccc2ccccc12)C(=O)NCC (configuration not stated) | 24.61 | 27.92 |
| CCCCCCNC(=O)CCC(NS(=O)(=O)c1c(OC)ccc2ccccc12)C(=O)NCCCCCC (configuration not stated) | 5.19 | 14.79 |
| CC(C)CNC(=O)CCC(NS(=O)(=O)c1ccc(Cl)c2ccccc12)C(=O)NCC(C)C (configuration not stated) | 15.2 | 41.28 |
| CCCCCCNC(=O)CCC(NS(=O)(=O)c1ccc(Cl)c2ccccc12)C(=O)NCCCCCC (configuration not stated) | 15.95 | 50.51 |
| O=C(CCC(NS(=O)(=O)c1ccc(Cl)c2ccccc12)C(=O)NCc1ccccc1)NCc1ccccc1 (configuration not stated) | 22.69 | 22.94 |
| CNC(=O)CCC(NS(=O)(=O)c1ccc(Cl)c2ccccc12)C(=O)NC (configuration not stated) | 20.57 | 46.52 |
| NC(=O)CCC(NS(=O)(=O)c1ccc(Cl)c2ccccc12)C(N)=O (configuration not stated) | 55.21 | 48.52 |
| COc1ccc2ccccc2c1S(=O)(=O)NC(CCC(=O)NC1CCCCC1)C(=O)NC1CCCCC1 (configuration not stated) | 13.52 | 4.34 |
| O=C(CCC(NS(=O)(=O)c1ccc(Br)c2ccccc12)C(=O)NCc1ccccc1)NCc1ccccc1 (configuration not stated) | 8.99 | 23.5 |
| COc1ccc2ccccc2c1S(=O)(=O)NC(CCC(=O)NCc1ccccc1)C(=O)NCc1ccccc1 (configuration not stated) | 7.57 | 18.78 |
| [N-]=[N+]=CC(=O)CC[C@H](N)C(=O)O [6-DIAZO-5-OXO-L-NORLEUCINE] | 100 | 100 |
| [N-]=[N+]=CC(=O)OC[C@H](N)C(=O)O [AZASERINE] | 100 | 100 |
| CO[C@@]12[C@H](COC(N)=O)C3=C(C(=O)C(C)=C(N)C3=O)N1C[C@@H]1N[C@@H]12 [MITOMYCIN] | 100 | 100 |
